{"source": "ChEMBL document CHEMBL1649090", "about": "“Discovery of (7R)-14-cyclohexyl-7-{[2-(dimethylamino)ethyl](methyl) amino}-7,8-dihydro-6H-indolo[1,2-e][1,5]benzoxazocine-11-carboxylic acid (MK-3281), a potent and orally bioavailable finger-loop inhibitor of the hepatitis C virus NS5B polymerase” (J Med Chem, 2011)", "key": {"[1]": {"experiment": "Intrinsic clearance in rat liver microsomes assessed per mg of protein", "type": "ADME, Microsome"}, "Hepatitis C virus [2]": {"system": "Hepatitis C virus", "experiment": "Antiviral activity against HCV1b BK", "type": "functional, organism-based, Hepacivirus hominis", "conditions": "genotype 1b BK"}, "Hepatitis C virus [3]": {"system": "Hepatitis C virus", "experiment": "Antiviral activity against HCV2b", "type": "functional, organism-based, Hepacivirus hominis", "conditions": "genotype 2b"}, "[4]": {"experiment": "Plasma concentration in SCID mouse at 50 mg/kg, ip bid for 5 days measured 12 hrs after last post dose", "type": "ADME, organism-based", "parameters": "dose 50 mg/kg, route intraperitoneal", "procedure,_shortened": "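SCID mice (n = 3) were given 50 mg/kg by intraperitoneal injection twice daily for five consecutive days. Plasma compound level was measured 12 h after the last dose.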"}, "Hepatitis C virus [5]": {"system": "Hepatitis C virus", "experiment": "Antiviral activity against HCV1b infected in humanized uPA+/+-SCID mouse assessed as reduction of viremia at 50 mg/kg, ip bid for 4 days", "type": "functional, Hepacivirus hominis", "conditions": "route intraperitoneal", "procedure,_shortened": "(§1)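 Three chimeric uPA+/+-SCID mice with human hepatocytes, infected with genotype 1b HCV, received the dose intraperitoneally twice daily for 4 days in PEG400/water 30%/70%. Three vehicle-only mice were dosed for four days as controls. Plasma HCV RNA change is reported per animal and as mean, in log10 (lower limit 315 IU/mL). Follow-up ran to day 21. Plasma trough drug was measured 12 h after the last dose.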"}, "[6]": {"experiment": "AUC in rhesus monkey at 4 mg/kg, po", "type": "ADME, organism-based, Macaca mulatta", "parameters": "dose 4 mg/kg, route oral", "conditions": "plasma", "procedure,_shortened": "(§2)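 Single-dose PK of the bis-HCl salt, n = 3 per species (dog po n = 2). Intravenous doses: rat 3, dog 1, rhesus 2 mg/kg, in DMSO/PEG400/water 20%/60%/20%. Oral doses: rat 3, dog 2, rhesus 4 mg/kg, in PEG400 for rat and dog and PEG400/water 70%/30% for rhesus.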"}, "[7]": {"experiment": "AUC in dog at 2 mg/kg, po", "type": "ADME, organism-based, Canis lupus familiaris", "parameters": "dose 2 mg/kg, route oral", "conditions": "plasma", "procedure,_shortened": "as §2"}, "[8]": {"experiment": "Plasma protein binding in monkey", "type": "ADME, cell-free, Macaca mulatta", "conditions": "rhesus monkey, read-out: PPB (converted)"}, "Hepatitis C virus [9]": {"system": "Hepatitis C virus", "experiment": "Antiviral activity against HCV2a", "type": "functional, organism-based, Hepacivirus hominis", "conditions": "genotype 2a"}, "[10]": {"experiment": "Plasma protein binding in human", "type": "ADME, cell-free", "conditions": "read-out: PPB (converted)"}, "[11]": {"experiment": "Drug level in Sprague-Dawley rat liver at 3 mg/kg, po after 6 hrs", "type": "ADME, organism-based", "parameters": "dose 3 mg/kg, route oral", "conditions": "read-out: Drug uptake", "procedure,_shortened": "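Sprague-Dawley rats (n = 3) received the compound as its TFA salt in DMSO/PEG400/water 20%/60%/20%, as a single iv dose of 3 mg/kg or a single oral dose of 3 mg/kg. Liver tissue and plasma concentrations were measured 6 h after the oral dose.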"}, "[12]": {"target": "T1, DNA polymerase alpha catalytic subunit (Homo sapiens) (UniProt P09884)", "T1 sequence (whole entry)": "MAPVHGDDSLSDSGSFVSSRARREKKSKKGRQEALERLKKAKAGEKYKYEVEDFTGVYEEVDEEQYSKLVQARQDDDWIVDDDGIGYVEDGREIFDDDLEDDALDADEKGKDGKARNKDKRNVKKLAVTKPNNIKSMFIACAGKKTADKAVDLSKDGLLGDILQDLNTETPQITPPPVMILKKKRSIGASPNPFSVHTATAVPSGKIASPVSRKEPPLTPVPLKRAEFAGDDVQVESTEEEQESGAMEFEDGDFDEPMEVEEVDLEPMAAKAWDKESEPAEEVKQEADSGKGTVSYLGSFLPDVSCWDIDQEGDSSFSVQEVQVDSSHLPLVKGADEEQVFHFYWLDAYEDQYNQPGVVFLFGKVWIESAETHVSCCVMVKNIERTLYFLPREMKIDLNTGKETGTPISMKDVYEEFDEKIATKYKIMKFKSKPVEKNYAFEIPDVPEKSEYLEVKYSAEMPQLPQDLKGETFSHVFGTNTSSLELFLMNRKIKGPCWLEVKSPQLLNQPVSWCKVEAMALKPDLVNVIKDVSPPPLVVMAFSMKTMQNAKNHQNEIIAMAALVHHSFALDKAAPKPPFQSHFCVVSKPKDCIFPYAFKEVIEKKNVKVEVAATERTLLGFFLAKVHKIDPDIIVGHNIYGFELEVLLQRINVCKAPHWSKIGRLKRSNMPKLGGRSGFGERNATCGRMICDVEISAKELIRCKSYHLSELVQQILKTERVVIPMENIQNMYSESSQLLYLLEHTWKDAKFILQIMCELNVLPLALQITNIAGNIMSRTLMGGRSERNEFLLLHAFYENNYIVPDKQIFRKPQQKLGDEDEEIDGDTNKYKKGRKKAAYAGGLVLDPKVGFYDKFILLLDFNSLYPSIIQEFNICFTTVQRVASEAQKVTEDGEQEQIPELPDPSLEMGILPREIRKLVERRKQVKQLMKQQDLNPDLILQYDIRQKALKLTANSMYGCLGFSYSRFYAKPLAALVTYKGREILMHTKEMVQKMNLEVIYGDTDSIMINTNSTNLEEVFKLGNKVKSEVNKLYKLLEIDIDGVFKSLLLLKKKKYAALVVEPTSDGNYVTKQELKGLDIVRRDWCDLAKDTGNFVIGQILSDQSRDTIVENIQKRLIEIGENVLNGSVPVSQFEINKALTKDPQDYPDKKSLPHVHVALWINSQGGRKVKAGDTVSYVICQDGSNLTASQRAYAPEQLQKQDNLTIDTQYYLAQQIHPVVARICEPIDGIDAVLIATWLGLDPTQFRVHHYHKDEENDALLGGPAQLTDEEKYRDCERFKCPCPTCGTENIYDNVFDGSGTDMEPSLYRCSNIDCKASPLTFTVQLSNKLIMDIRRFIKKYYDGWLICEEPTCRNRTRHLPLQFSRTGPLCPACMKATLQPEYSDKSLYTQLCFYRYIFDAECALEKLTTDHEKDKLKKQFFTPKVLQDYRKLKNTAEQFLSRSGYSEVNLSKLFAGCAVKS", "experiment": "Inhibition of human DNA polymerase alpha up to 50 uM"}, "[13]": {"experiment": "Intrinsic clearance in dog liver microsomes assessed per mg of protein presence of UDPGA", "type": "ADME, Canis lupus familiaris, Microsome"}, "Hepatitis C virus [14]": {"system": "Hepatitis C virus", "experiment": "Inhibition of HCV1b NS5B delta21 polymerase after 1 hr", "type": "single protein, Hepatitis C virus subtype 1b", "procedure,_shortened": "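Enzyme inhibition IC50 measured on genotype 1b HCV NS5B polymerase truncated by 21 C-terminal residues (ΔC21).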"}, "[15]": {"experiment": "Clearance in dog at 1 mg/kg, iv and 2 mg/kg, po", "type": "ADME, organism-based, Canis lupus familiaris", "conditions": "in vivo", "procedure,_shortened": "as §2"}, "Hepatitis C virus [16]": {"system": "Hepatitis C virus", "experiment": "Antiviral activity against HCV1b infected in humanized uPA+/+-SCID mouse assessed as reduction of plasma viral RNA level at 50 mg/kg, ip bid for 4 days", "type": "functional, Hepacivirus hominis", "conditions": "route intraperitoneal", "procedure,_shortened": "as §1"}, "[17]": {"experiment": "Plasma protein binding in rat", "type": "ADME, cell-free", "conditions": "read-out: PPB (converted)"}, "[18]": {"experiment": "Plasma concentration in HCV1b infected humanized uPA+/+-SCID mouse at 10 mg/kg, ip bid for 4 days measured 12 hrs after last post dose", "type": "ADME, organism-based", "parameters": "dose 10 mg/kg, route intraperitoneal", "procedure,_shortened": "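Three humanized uPA+/+-SCID mice infected with genotype 1b HCV received 10 or 50 mg/kg ip twice daily for 4 days, in PEG400/water 30%/70%. Trough plasma concentration was taken 12 h after the last dose.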"}, "[19]": {"target": "Macrophage metalloelastase (Homo sapiens, UniProt P39900)", "sequence (P39900 whole entry)": "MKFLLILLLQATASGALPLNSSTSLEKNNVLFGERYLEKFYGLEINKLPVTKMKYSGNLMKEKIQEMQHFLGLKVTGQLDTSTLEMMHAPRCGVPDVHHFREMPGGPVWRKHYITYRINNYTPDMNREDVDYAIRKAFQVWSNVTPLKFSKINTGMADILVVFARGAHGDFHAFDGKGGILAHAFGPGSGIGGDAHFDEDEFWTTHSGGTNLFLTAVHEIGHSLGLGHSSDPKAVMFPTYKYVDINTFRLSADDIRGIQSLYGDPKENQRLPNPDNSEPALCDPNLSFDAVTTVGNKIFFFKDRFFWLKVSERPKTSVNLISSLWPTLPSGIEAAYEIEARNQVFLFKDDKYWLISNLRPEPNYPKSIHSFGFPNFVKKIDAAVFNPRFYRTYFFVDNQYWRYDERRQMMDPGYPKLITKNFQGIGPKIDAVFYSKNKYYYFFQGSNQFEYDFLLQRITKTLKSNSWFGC", "experiment": "Inhibition of MMP12"}, "[20]": {"experiment": "Volume of distribution at steady state in dog at 1 mg/kg, iv and 2 mg/kg, po", "type": "ADME, organism-based, Canis lupus familiaris", "conditions": "in vivo, read-out: Vdss", "procedure,_shortened": "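Single iv and single oral doses, given as the bis-HCl salt, in rat, dog and rhesus, n = 3 per species (dog oral n = 2). The iv vehicle was DMSO/PEG400/water 20%/60%/20%. Oral vehicle was PEG400 for rat and dog and PEG400/water 70%/30% for rhesus. Values are mean ± SD.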"}}, "note": "Active and inactive are the calls of the source. The rule behind the calls is not given here."}
{"molecule": "CN(C)CCN(C)[C@H]1COc2ccccc2-c2c(C3CCCCC3)c3ccc(C(=O)O)cc3n2C1", "note": "[MK-3281]", "values": [{"measurement": "microsomal CLint", "setting": "[1]", "result": 7, "unit": "µL/min/mg"}, {"measurement": "EC50", "setting": "Hepatitis C virus [2]", "result": 9, "unit": "nM"}, {"measurement": "EC50", "setting": "Hepatitis C virus [3]", "result": 1830, "unit": "nM"}, {"measurement": "concentration at 12 h", "setting": "[4]", "result": 3600, "unit": "nM"}, {"measurement": "fold change (FC)", "setting": "Hepatitis C virus [5]", "result": -3.94}, {"measurement": "AUC", "setting": "[6]", "result": 7.4, "unit": "µM·h"}, {"measurement": "AUC", "setting": "[7]", "result": 8.6, "unit": "µM·h"}, {"measurement": "fraction unbound", "setting": "[8]", "result": 0.074}, {"measurement": "EC50", "setting": "Hepatitis C virus [9]", "result": 2020, "unit": "nM"}, {"measurement": "fraction unbound", "setting": "[10]", "result": 0.031}, {"measurement": "concentration at 6 h", "setting": "[11]", "result": 420, "unit": "nM"}, {"measurement": "inhibition", "setting": "[12]", "result": "inactive"}, {"measurement": "microsomal CLint", "setting": "[13]", "result": "< 4", "unit": "µL/min/mg"}, {"measurement": "IC50", "setting": "Hepatitis C virus [14]", "result": 6, "unit": "nM"}, {"measurement": "clearance", "setting": "[15]", "result": 7, "unit": "mL/min/kg"}, {"measurement": "fold change (FC)", "setting": "Hepatitis C virus [16]", "result": 3.13}, {"measurement": "fraction unbound", "setting": "[17]", "result": 0.03}, {"measurement": "concentration at 12 h", "setting": "[18]", "result": 670, "unit": "nM"}, {"measurement": "IC50", "setting": "[19]", "result": 8300, "unit": "nM"}, {"measurement": "Vd", "setting": "[20]", "result": 2.6, "unit": "L/kg"}]}
